ChEMBL document CHEMBL1275416, “Chlamydia pneumoniae growth inhibition in cells by the steroid receptor antagonist RU486 (mifepristone)” (Antimicrob Agents Chemother, 2008)
Activity calls are given as the source filed them. The rule behind the calls is not given here.

Assays:
[1] = system: Chlamydia pneumoniae; experiment: Antimicrobial activity against Chlamydia pneumoniae infected in HEp-2 cells assessed as growth inhibition at 2 uM pretreated for 1 hr before infection; format: functional, organism-based
Outline: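 Before infecting HEp-2 cells, the bacteria were pretreated with 2 µM RU486 for 1 h or left untreated. Cells were then cultured with or without RU486 2 µM or cycloheximide 1 µg/ml. Infective progeny in 72 h lysates was assessed by IFU assay. Means ± SD of three experiments.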

[2] = system: Chlamydia pneumoniae; experiment: Antimicrobial activity against Chlamydia pneumoniae infected in HEp-2 cells assessed as a reduction in 16S rRNA transcript at 2 uM after 24 hrs by RT-PCR in presence of cycloheximide; format: functional, organism-based
Outline: (§1)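 Infected HEp-2 cells (5 x 10^5 cells/well) were treated with RU486 2 µM with or without cycloheximide 1 µg/ml. Total RNA was extracted at harvest. C. pneumoniae 16S rRNA was quantified by real-time RT-PCR (50 cycles, melt-curve check), and copies per reaction were taken from a standard curve of diluted C. pneumoniae DNA. Means ± SD, three experiments.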

[3] = system: Chlamydia pneumoniae; experiment: Antimicrobial activity against Chlamydia pneumoniae infected in HEp-2 cells assessed as inhibition of bacterial replication at 2 uM after 24 hrs; format: functional, organism-based
Outline: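 Time course: infected HEp-2 cells (MOI 10, centrifugation-assisted) were incubated with or without 2 µM RU486 for up to 72 h. At each time point, infective progeny in freeze-thaw lysates was titrated on fresh HEp-2 monolayers by IFU assay (72 h with cycloheximide 1 µg/ml, FITC anti-Chlamydia staining). Means ± SD, three experiments.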

[4] = system: Chlamydia pneumoniae; experiment: Antimicrobial activity against Chlamydia pneumoniae infected in HEp-2 cells 0.02 to 2 uM after 72 hrs; format: functional, organism-based
Outline: (§2)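 HEp-2 cells were infected with C. pneumoniae (MOI 10, centrifuged at 800 x g for 1 h at room temperature) and washed. They were seeded at 5 x 10^4 cells/well and cultured 72 h with RU486 (0.02 to 2 µM; ethanol vehicle control). Freeze-thaw lysates were serially diluted 10-fold onto HEp-2 monolayers, spun, grown 72 h at 37°C with cycloheximide 1 µg/ml, and FITC anti-Chlamydia stained for IFU counts. Means of three experiments.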

[5] = Cytotoxicity against human Hep2 cells at 20 uM; format: cell-based; settings: hep-2, 20 µM
[6] = system: Chlamydia pneumoniae; experiment: Antimicrobial activity against Chlamydia pneumoniae infected in HEp-2 cells at 2 uM after 72 hrs; format: functional, organism-based; outline: as §2
[7] = system: Chlamydia pneumoniae; experiment: Antimicrobial activity against Chlamydia pneumoniae infected in HEp-2 cells assessed as a reduction in 16S rRNA transcript at 2 uM after 24 hrs by RT-PCR; format: functional, organism-based; outline: as §1
[8] = system: Chlamydia pneumoniae; experiment: Antimicrobial activity against Chlamydia pneumoniae infected in HEp-2 cells assessed as a reduction in 16S rRNA transcript at 2 uM after 72 hrs by RT-PCR; format: functional, organism-based; outline: as §1
[9] = system: Chlamydia pneumoniae; experiment: Antimicrobial activity against Chlamydia pneumoniae infected in HEp-2 cells assessed as a reduction in 16S rRNA transcript at 2 uM after 72 hrs by RT-PCR in presence of cycloheximide; format: functional, organism-based; outline: as §1
[10] = system: Chlamydia pneumoniae; experiment: Antimicrobial activity against Chlamydia pneumoniae infected in HEp-2 cells; format: functional, organism-based; outline: as §2
[11] = Cmax in pregnant women at 800 mg, po; format: ADME, organism-based; design: dose 800 mg, route oral; settings: female, human, in vivo
[12] = Cytotoxicity against human Hep2 cells at >2 uM; format: cell-based; settings: hep-2
[13] = system: Chlamydia pneumoniae; experiment: Antimicrobial activity against Chlamydia pneumoniae infected in HEp-2 cells at 2 uM after 72 hrs in presence of cycloheximide; format: functional, organism-based
Outline: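 Infected HEp-2 cells were held 72 h with RU486 2 µM and/or cycloheximide 0.1 to 10 µg/ml, with untreated and ethanol controls. Infective progeny in cell lysates was counted by IFU assay on HEp-2 monolayers with FITC anti-Chlamydia antibody staining. Means ± SD of three experiments.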

[14] = system: Chlamydia pneumoniae; experiment: Antimicrobial activity against Chlamydia pneumoniae infected in HEp-2 cells at 20 uM; format: functional, organism-based

With CC#C[C@]1(O)CC[C@H]2[C@@H]3CCC4=CC(=O)CCC4=C3[C@@H](c3ccc(N(C)C)cc3)C[C@@]21C [MIFEPRISTONE] the Activity [1] was “inactive”, the Activity [2] was “inactive” and the inhibition [3] was “Active”. The Activity [4] was “Dose-dependent effect”, the Activity [5] was “Toxic” and the Activity [6] was “Active”. For the same compound, the Activity [7] was “Active”, the Activity [8] was “Active” and the Activity [9] was “inactive”. For the same compound, the Activity [10] was “Active”, the Cmax [11] was 2500 ng/mL and the Activity [12] was “Toxic”. For the same compound, the Activity [13] was “Active” and the Activity [14] was “Active”.
